# pEC50: −log10 of the molar value. Where a name gives a salt, the structure may show the parent alone.
# How the values were obtained:
# [1] = molecular target: Gamma-aminobutyric acid receptor subunit alpha-2 (Rattus norvegicus, UniProt P23576); experiment: Agonist activity at rat recombinant GABAA alpha-2-beta-3-gamma-2 receptor expressed in HEK293 cells assessed as normalization of GABA-induced current by whole cell patch-clamp technique
# Method in brief: (§1)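 HEK293 cells transiently co-transfected (calcium phosphate) with rat αi, β3 and γ2S cDNAs plus EGFP marker; recorded 2 days later by whole-cell patch clamp in HEPES saline pH 7.35.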
# [2] = molecular target: Gamma-aminobutyric acid receptor subunit alpha-1 (Rattus norvegicus, UniProt P62813); experiment: Agonist activity at rat recombinant GABAA alpha-1-beta-3-gamma-2 receptor expressed in HEK293 cells assessed as normalization of GABA-induced current by whole cell patch-clamp technique; method in brief: as §1
# Sequence of Gamma-aminobutyric acid receptor subunit alpha-1 (P62813 whole entry): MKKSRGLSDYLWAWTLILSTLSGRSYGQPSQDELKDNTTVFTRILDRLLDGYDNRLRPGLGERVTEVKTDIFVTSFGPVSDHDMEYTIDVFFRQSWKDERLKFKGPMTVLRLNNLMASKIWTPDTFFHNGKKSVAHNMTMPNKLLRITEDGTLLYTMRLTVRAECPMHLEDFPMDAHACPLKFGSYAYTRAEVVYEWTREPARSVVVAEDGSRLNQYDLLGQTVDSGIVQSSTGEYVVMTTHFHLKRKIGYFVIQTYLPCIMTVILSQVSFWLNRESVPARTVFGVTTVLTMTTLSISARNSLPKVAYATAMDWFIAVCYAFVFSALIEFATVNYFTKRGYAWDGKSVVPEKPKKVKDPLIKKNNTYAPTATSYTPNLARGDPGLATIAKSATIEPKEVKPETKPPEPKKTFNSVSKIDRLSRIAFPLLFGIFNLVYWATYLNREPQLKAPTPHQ
# Sequence of Gamma-aminobutyric acid receptor subunit alpha-2 (P23576 whole entry): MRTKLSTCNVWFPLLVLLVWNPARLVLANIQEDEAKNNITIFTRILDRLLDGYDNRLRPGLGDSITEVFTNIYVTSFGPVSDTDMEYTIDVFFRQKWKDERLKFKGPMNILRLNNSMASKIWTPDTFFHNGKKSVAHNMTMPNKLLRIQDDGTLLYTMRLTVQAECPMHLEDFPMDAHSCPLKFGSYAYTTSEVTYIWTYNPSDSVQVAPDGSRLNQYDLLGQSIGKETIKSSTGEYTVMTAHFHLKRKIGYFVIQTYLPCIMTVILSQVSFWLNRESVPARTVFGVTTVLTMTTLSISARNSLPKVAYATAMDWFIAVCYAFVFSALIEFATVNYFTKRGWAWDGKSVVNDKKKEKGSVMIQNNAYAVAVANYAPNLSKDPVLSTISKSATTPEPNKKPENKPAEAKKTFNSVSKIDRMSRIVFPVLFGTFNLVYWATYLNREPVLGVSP
smiles,measurement,setting,value
"NCc1n[nH]c(=O)o1 [5-Aminomethyl-3H-[1,3,4]oxadiazol-2-one Hydrochloride]",pEC50,[1],3.74
same,pEC50,[2],3.55

# — BindingDB's records for doi:10.1021/jm701562x (Johannes Gutenberg University, 2008)
